Laboratory results from ChEMBL document CHEMBL4613270, “Structure-Activity Relationship Study Enables the Discovery of a Novel Berberine Analogue as the RXRα Activator to Inhibit Colon Cancer” (J Med Chem, 2020).
The source made the active and inactive calls. The calls are words filed in the database; no cut-off is given here.

Columns and labels:
[1] = target: T1, Retinoic acid receptor RXR-alpha (Homo sapiens) (UniProt P19793); assay: Activation of RXRalpha in human KM12C cells assessed as increase in p21 (WAF1/CIP1) protein expression at 25 to 50 uM incubated for 15 hrs in presence of RXRalpha shRNA by Western blot analysis; format: cell-based
T1 sequence (whole entry): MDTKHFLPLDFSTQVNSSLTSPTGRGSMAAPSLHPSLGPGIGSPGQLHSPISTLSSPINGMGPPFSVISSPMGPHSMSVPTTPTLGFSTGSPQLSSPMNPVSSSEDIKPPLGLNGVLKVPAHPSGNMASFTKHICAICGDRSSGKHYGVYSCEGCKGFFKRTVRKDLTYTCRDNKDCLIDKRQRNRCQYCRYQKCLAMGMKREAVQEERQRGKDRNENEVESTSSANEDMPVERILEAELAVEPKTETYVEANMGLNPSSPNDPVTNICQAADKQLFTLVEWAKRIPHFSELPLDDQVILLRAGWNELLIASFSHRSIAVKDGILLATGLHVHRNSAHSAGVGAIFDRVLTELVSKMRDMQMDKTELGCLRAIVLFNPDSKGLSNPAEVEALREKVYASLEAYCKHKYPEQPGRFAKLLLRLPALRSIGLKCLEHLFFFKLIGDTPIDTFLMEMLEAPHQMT

[2] = target: T1, Retinoic acid receptor RXR-alpha (Homo sapiens); assay: Activation of RXRalpha in human KM12C cells assessed as reduction in c-Myc mRNA expression at 25 to 50 uM incubated for 15 hrs in presence of RXRalpha shRNA by real-time PCR analysis; format: cell-based
KM12C = assay: Inhibition of cell proliferation of human KM12C cells up to 100 uM in presence of RXRalpha shRNA incubated for 15 hrs by MTT assay; format: functional, cell-based
Summary of the method: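 KM12C cells were transfected with control or RXRα-targeting shRNA, seeded at 1×10^4 cells/well and incubated overnight at 37 °C. Compound was then added for 15 h. MTT (5 mg/mL stock) was incubated 4 h at 37 °C, formazan dissolved in DMSO, and absorbance read at 570 nm.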

[3] = target: T1, Retinoic acid receptor RXR-alpha (Homo sapiens); assay: Activation of RXRalpha in human KM12C cells assessed as […] crease in p21 (WAF1/CIP1) mRNA expression at 25 to 50 uM incubated for 15 hrs in presence of RXRalpha shRNA by real-time PCR analysis; format: cell-based
[4] = target: T1, Retinoic acid receptor RXR-alpha (Homo sapiens); assay: Activation of RXRalpha in human SW620 cells assessed as […] in PCNA protein expression at 40 to 80 uM incubated for 15 hrs by Western blot analysis; format: cell-based; settings: SW-620
[5] = Hepatotoxicity in BALB/c mouse xenografted with human KM12C cells assessed as induction of hepatomegaly by measuring body weight ratio at 100 mg/kg, ig dosed daily for 15 days; format: toxicity, organism-based; settings: in vivo, po, 360 h
[6] = target: T1, Retinoic acid receptor RXR-alpha (Homo sapiens); assay: Activation of RXRalpha in human KM12C cells assessed as […] protein expression at 25 to 50 uM incubated for 15 hrs by Western blot analysis; format: cell-based
[7] = target: T1, Retinoic acid receptor RXR-alpha (Homo sapiens); assay: Activation of RXRalpha in human KM12C cells assessed as reduction in Cdc2 protein expression at 25 to 50 uM incubated for 15 hrs in presence of RXRalpha shRNA by Western blot analysis; format: cell-based
[8] = target: T1, Retinoic acid receptor RXR-alpha (Homo sapiens); assay: Activation of RXRalpha in human KM12C cells assessed as increase transactivational activity on RXRE at 25 to 50 uM incubated for 15 hrs by luciferase reporter gene assay; format: cell-based
Summary of the method: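 Endogenous RXRα transactivation on an RXRE luciferase reporter, lipofection-transfected; compound added 20 h post-transfection for 15 h; lysis in passive lysis buffer at 4 °C, 1 h; firefly and Renilla luciferase activities read by dual-luciferase assay.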

[9] = Toxicity in human HIEC6 cells assessed a reduction in cell viability at 6.25 to 100 uM incubated for 15 hrs by MTT assay; format: cell-based
Summary of the method: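 HIEC-6 cells grown in MEM with 4% FBS, HEPES, GlutaMAX and 10 ng/mL EGF. MEF cells grown in DMEM high glucose with 10% FBS. Cells plated at 1×10⁴ per well and treated with a concentration series for 15 h. Viability read by MTT: 4 h at 37 °C, DMSO solubilization, absorbance at 570 nm.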

[10] = Hepatotoxicity in BALB/c mouse xenografted with human KM12C cells assessed as induction of necrotic hepatocytes at 100 mg/kg, ig dosed daily for 15 days by H and E staining; format: toxicity, organism-based; settings: in vivo, po, 360 h

COc1ccc2c(c1)CC[n+]1cc3c(OC)cccc3cc1-2.[Cl-]
Activity [1]: inactive
Activity [2]: inactive
inhibition (KM12C): inactive
Activity [3]: inactive
Activity [4]: Active
Activity [5]: Non-Toxic
Activity [6]: Active
Activity [7]: inactive
Activity [8]: Active
Activity [9]: Non-Toxic
Activity [10]: Non-Toxic
